From PubChem BioAssay AID1040 (The Scripps Research Institute Molecular Screening Center, 2008)
The whole screen tested about 200,000 compounds, of which about 2,000 (1%) were called active. This excerpt belongs to a sample that is enriched for actives. A number with no mark means an inactive call.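 Rule for the calls: active = inhibition above the campaign mean inhibition of all tested compounds plus 3 SD (cut at about 20% in these data); inactive = the rest.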

Molecular target: Neuropeptide Y receptor type 1 (Homo sapiens) (UniProt P25929)
Test: blockers of human neuropeptide Y Y1 receptor – cell-based, primary screen (AID 1040);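 note: 0% = DMSO wells given NPY plus isoproterenol and 100% = isoproterenol alone without NPY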
Conditions: HEK293-CNG Y1 cells, membrane potential fluorescence; at 3.6 µM; stronger effect = higher value; NPY at EC95, then isoproterenol
Method in brief: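 Assay system: HEK293 cells with Y1 receptor plus CNG channel | Probe or stimulus: NPY (25 nM), isoproterenol (1 µM), Ro 20-1724 (25 µM) | Timing: Compound incubation 1 h at room temperature, readout 45 min post-stimulation | Measured by: Membrane-potential fluorescent dye readout | Benchmarks: High control isoproterenol alone, low control NPY with isoproterenol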

Sequence of Neuropeptide Y receptor type 1 (Homo sapiens) (P25929 whole entry, looked up): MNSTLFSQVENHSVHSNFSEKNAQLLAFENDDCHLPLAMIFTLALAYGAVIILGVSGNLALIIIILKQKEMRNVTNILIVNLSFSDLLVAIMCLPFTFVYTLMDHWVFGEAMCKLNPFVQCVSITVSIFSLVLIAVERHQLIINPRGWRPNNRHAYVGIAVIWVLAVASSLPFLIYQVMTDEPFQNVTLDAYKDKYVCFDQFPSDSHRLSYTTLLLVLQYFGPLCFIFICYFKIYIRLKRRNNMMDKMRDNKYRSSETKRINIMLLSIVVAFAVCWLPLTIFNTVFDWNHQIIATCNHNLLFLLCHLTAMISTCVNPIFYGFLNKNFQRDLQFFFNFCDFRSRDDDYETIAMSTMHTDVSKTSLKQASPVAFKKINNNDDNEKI

Row | SMILES | inhibition
1 | O=C(NCCCN1CCOCC1)c1ccccc1NS(=O)(=O)c1ccc(Br)cc1 | 11.9%
2 | O=C(CC1CCCCC1)Nc1c2c(nn1-c1ccc(F)cc1)CS(=O)(=O)C2 | 46.3% (active)
3 | C(=C\c1ccccc1)/CSc1nnc(-c2cccnc2)n1Cc1ccco1 | 9.54%
4 | Cc1nn(CC(=O)Nc2ccc(C#N)cc2)c(C)c1[N+](=O)[O-] | -0.39%
5 | COCCCNC(=S)N1CCCC(c2nc3cc(C)c(C)cc3[nH]2)C1 (stereo not given) | -0.11%
6 | COc1ccc(CN(C)C(=S)Nc2ccc(Cl)cc2Cl)cc1 | 3.26%
7 | CCN1CCN(c2c(Cl)cccc2NC(=O)c2ccc(Br)o2)CC1 | 23.8% (active)
8 | CC(=O)N1CC(C)c2scc(C)[n+]2-c2ccccc21 (stereo not given) | 23.1% (active)
9 | COc1ccc2oc(=O)c(C(=O)N3CCCC3)cc2c1 | 1%
10 | CCn1cc(C(=O)NCc2ccc3c(c2)OCO3)c2cc(OC)c(OC)cc2c1=O | 1.79%
11 | CCOC(=O)N1CCN(S(=O)(=O)c2ccc(C(=O)Nc3ccc(F)cc3F)cc2)CC1 | 30.3% (active)
12 | Cc1c(Cl)c([N+](=O)[O-])nn1CC(=O)NCC1CCCO1 (stereo not given) | -5.55%
13 | O=[N+]([O-])c1cccc(C2=NCCS2)c1 | 2.43%
14 | CCN1CCN(C(C(=O)NC2CCCC2)c2cc3c(cc2[N+](=O)[O-])OCO3)CC1 (stereo not given) | -0.35%
15 | COC(=O)Nc1sc2nc(C)cc(C)c2c1-n1cccc1 | 0.35%
16 | COc1ccc(-c2[nH]ncc2/C=N/NC(=O)c2cc(Br)ccc2O)c(OC)c1 | 4.29%
17 | CC(C)C(=O)Nc1oc(-c2ccccc2)cc1C#N | 3.99%
18 | CCCOc1ccc(C(=O)NCCc2ccccc2)cc1 | 4.6%
19 | O=C(C(=O)N1CCc2ccccc2C1)N1CCc2ccccc2C1 | 1.24%
20 | c1ccc(-c2cc(N3CCCCC3)c3ccccc3n2)cc1 | 15.9%
21 | CCCc1[nH]nc2c1C(c1ccc(Br)s1)C(C#N)=C(N)O2 (stereo not given) | 68.6% (active)
22 | Cc1nc(Cl)c2oc3ccccc3c2n1 | 3.46%
23 | Cc1cccc(C(=O)Nc2ccccc2N2CCN(c3ccc(F)cc3)CC2)c1 | 6.05%
24 | COc1ccc(-c2nn(-c3ccccc3)cc2CN2CCCO2)c(F)c1 | 3.17%
25 | Oc1ccc(-c2[nH]ncc2-c2nc3ccccc3s2)c(O)c1 | 62.6% (active)

Row | SMILES | inhibition
26 | COc1ccc(-n2cnc3cc(NCc4ccco4)ccc32)cc1 | -4.2%
27 | Cc1ccc(S(=O)(=O)/N=C(\N)c2ccc(F)cc2)cc1 | -5.62%
28 | COCCCNC(=S)N(Cc1ccccc1)Cc1ccc(F)cc1 | 2.32%
29 | NNC(=O)c1cnn(-c2ccccc2)c1C(F)(F)F | 3.72%
30 | Cc1ccc(/C=N/NC(=O)c2sccc2OCc2ccc(F)cc2)cc1 | 27.2% (active)
31 | CC(=O)c1ccc(NC(=O)c2ccc3c(Cl)c4c(nc3c2)CCCC4)cc1 | -4.67%
32 | O=C(NC(=S)Nc1cccc(-c2ccc(CO)o2)c1)c1cccs1 | 4.06%
33 | c1ccc(-c2nnc(N3CCOCC3)c3ccccc23)cc1 | -0.9%
34 | OC(COc1ccc(CN2CCSCC2)cc1)CN1CCCCC1 (stereo not given) | 6.88%
35 | C/C=C/c1ccc(OCC(O)CN2CCCCCCC2)c(OC)c1 (stereo not given) | 16.4%
36 | Cc1ccc2nc(-c3ccncc3)cc(C(=O)Nc3ccc4c(c3)OCCO4)c2c1 | 4.85%
37 | CN(C(=O)COc1ccccc1)c1nnc(-c2ccncc2)s1 | 7.86%
38 | COc1ccccc1CNC(=O)c1cc(=O)c2ccccc2o1 | -4.58%
39 | CC1CCCN(CCOCCOc2ccccc2-c2ccccc2)C1 (stereo not given) | 12.5%
40 | O=C(NCCCN1CCOCC1)c1cnn2c(-c3ccccc3)cc(-c3ccccc3)nc12 | 30.1% (active)
41 | CCOC(=O)c1cn(Cc2cccc(C)c2)nn1 | -0.81%
42 | CC(NC(=S)NC1CCCCC1)C(c1ccccc1)N1CCOCC1 (stereo not given) | 0.27%
43 | Cc1ccc(COc2ccc(/C=N/NC(=O)CN3CCCCC3)cc2)cc1 | 16.6%
44 | O=C(O)CCCCOn1ccnc1 | 4.94%
45 | CCCn1c(C(O)c2cc(OC)ccc2OC)nc2ccccc21 (stereo not given) | 6.38%
46 | O=C1Nc2cc(Cl)c(Cl)cc2N(O)N1c1ccccc1Cl | 1.81%
47 | COc1ccc(C(=O)NC(Cc2ccc(OC(=O)c3ccc(OC)cc3)cc2)C(=O)O)cc1 (stereo not given) | 3.87%
48 | Cc1cccc(-c2ncc(CN3CCC(CO)(CCCc4ccccc4)CC3)cn2)c1 | 4.93%
49 | COC(=O)Cc1ccc(N(Cc2ccccc2F)S(=O)(=O)c2ccc(Br)cc2)cc1 | 18.1%
50 | COc1ccc(CCN(C(=O)COc2ccccc2)c2nc(-c3ccccc3)cs2)cc1OC | 37.1% (active)

Row | SMILES | inhibition
51 | C/C(=C\c1ccccc1)C1NC(=O)c2c(sc3c2CCCC3)N1 (stereo not given) | -4.04%
52 | CCOc1cccc(SCc2noc(C(=O)NC(C)C)c2C(=O)O)c1 | 11%
53 | COc1cccc(CNCCc2c[nH]c3ccccc23)c1OCc1ccccc1F | 21.9% (active)
54 | COc1cc(OC)nc(S(C)(=O)=O)n1 | -1.87%
55 | CC(Nc1nc(N2CCN(CCO)CC2)nc2ccccc12)c1ccccc1 (stereo not given) | 22.2% (active)
56 | CC(=O)c1cc(-c2ccccc2)n(CCC(=O)NC2CCCCCC2)c1C | 2.33%
57 | O=C(NCCc1ccc2c(c1)OCCO2)c1cc2ccccc2o1 | 21.4% (active)
58 | CCCCn1nc(C(=O)N2CCc3ccccc32)c2ccccc2c1=O | 28.5% (active)
59 | Cc1ccc(OCC(=O)NC(C)c2ccccc2)c([N+](=O)[O-])n1 (stereo not given) | 19.9%
60 | COc1ccc(C(c2nnnn2C2CCCCC2)N2CCN(c3ccccc3F)CC2)cc1 (stereo not given) | 23.3% (active)
61 | O=C(O)/C=C/c1cn(-c2ccccc2)nc1-c1cccs1 | 3.05%
62 | COc1cccc(OC)c1C(=O)NC(=S)Nc1ccc(N2CCOCC2)c(Cl)c1 | 9.33%
63 | COc1ccc(NC(=O)CSc2nc(N)c(-c3ccccc3)c(=O)[nH]2)cc1 | 7.14%
64 | c1ccc(-c2ccccc2OCCN2CCCCC2)cc1 | 22.3% (active)
65 | O=c1[nH]c2ccccc2s1 | 1.2%
66 | Cn1cnnc1SCC(=O)NNC(=O)COc1ccc(Br)cc1 | 10.5%
67 | CC(=O)Nc1ccc(/C(C)=N/NC(=O)CN(c2ccccc2Br)S(C)(=O)=O)cc1 | -2.53%
68 | CC(=O)Nc1nc2ccccc2n1Cc1ccc(C)cc1 | 6.94%
69 | CN1CCN(CCCCOc2ccccc2-c2ccccc2)CC1 | 12.9%
70 | CCOC(=O)C1CCCN(C(=O)COc2ccc(N(C)S(=O)(=O)c3ccc(C)cc3)cc2)C1 (stereo not given) | 2%
71 | C/C(=N\Nc1ncc(Cl)cc1Cl)c1cccs1 | 4.59%
72 | CCOC(=O)CSc1nc2c(c(=O)n(C)c(=O)n2C)n1Cc1ccccc1F | 1.86%
73 | CCC(=O)Nc1ccc(S(=O)(=O)NCC2CCCO2)cc1 (stereo not given) | -5.94%
74 | COCCNC(=O)c1onc(CSc2cccc(C)c2)c1C(=O)O | 9.11%
75 | Cc1ccccc1Nc1scc(-c2ccc(Br)cc2)[n+]1-c1ccccc1C | 31.6% (active)

Row | SMILES | inhibition
76 | COc1ccc2c(c1)C(C)=CC(C)(C)N2C(=O)Nc1ccccc1 | 13.7%
77 | CC(=O)Oc1ccccc1C1=NN(C(C)=O)C(c2ccccc2)C1 (stereo not given) | 1.31%
78 | N=c1n(CCc2ccccc2)c2ccccc2n1Cc1ccccc1F | 24.2% (active)
79 | O=C(CN1C(=O)NC(Cc2ccccc2)(Cc2ccccc2)C1=O)NCC1CCCCC1 | 68.1% (active)
80 | CCc1ccccc1NC(=O)CN(C)C(=O)COc1ccc(C)nc1[N+](=O)[O-] | -0.59%
81 | Cc1ccc(S(=O)(=O)N(C)CC(=O)OCC(=O)N2CC(=O)Nc3ccccc32)cc1 | 1.33%
82 | COc1ccc(CC(=O)Nc2ccccc2NC(=O)c2ccco2)cc1OC | 0.93%
83 | OCCC1CN(Cc2cccc(OC3CCCC3)c2)CCN1Cc1ccsc1 (stereo not given) | 7.81%
84 | Cc1c(CN2CCCC(C(=O)c3cccc(Cl)c3)C2)c(=O)n(-c2ccccc2)n1C (stereo not given) | -2.25%
85 | Cc1cccc(NC(=S)NCCN(C2CCCCC2)C2CCCC2)c1 | 21.2% (active)
86 | O=S(=O)(Cc1ccccc1)c1nc2ccccc2n1Cc1ccccn1 | -1.06%
87 | Cc1ccc(-n2c(SCC(=O)Nc3ncc(Cl)cc3Cl)nc3ccccc32)cc1 | -2.49%
88 | COc1ccc(C(=O)Nc2ccc(F)cc2F)cc1 | 6.11%
89 | O=C(CCCNS(=O)(=O)c1cccc2nsnc12)NCCN1CCN(c2ccccc2F)CC1 | 1.63%
90 | CC(C)Cn1cnc2c1c(=O)n(CC(O)c1ccccc1)c(=O)n2CC(C)C (stereo not given) | 20.6% (active)
91 | CC(=O)Nc1cccc(-c2nc3ccccc3s2)c1C | 3.27%
92 | COc1ccc(C2Nc3ccccc3C(=O)N2Cc2ccccc2)cc1Cn1nnc2ccccc21 (stereo not given) | 27.9% (active)
93 | CCOC(=O)c1c(NC(=O)C2CC=CCC2C(=O)O)sc(C)c1CC (stereo not given) | 6.42%
94 | COc1ccc(F)cc1C(=O)C1CCCN(C(=O)CCc2ccccn2)C1 (stereo not given) | 6.35%
95 | Cc1noc(C)c1C(=O)N(CC(=O)NC1CCCC1)Cc1ccccc1F | 1.99%
96 | O=C(NCc1ccco1)c1nn2cccnc2c1Cl | 1.08%
97 | Cc1ccsc1C(=O)N/N=C/c1ccc([N+](=O)[O-])cc1 | 2.54%
98 | NS(=O)(=O)c1ccc(N=Cc2ccc(Br)s2)cc1 | 2.13%
99 | COC(=O)C1=C(Nc2ccc(OC)cc2)C=C(C)C(C(=O)OC)C1c1ccc(C)cc1 (stereo not given) | 14.2%
100 | O=C(/C=C/c1ccco1)Nc1cccc(-c2nc3ccccc3[nH]2)c1 | 20.3% (active)
